# High-throughput results deposited in PubChem by Sanford-Burnham Center for Chemical Genomics.
# SENP7 inh – blocks the human protease SENP7. 330,000 tested, 1.5% active. AID 434973. inhibition, % at 5 µM. Q9BQF6. recombinant SENP7, Z-RLRGG-aminoluciferin luminescence, 40 min;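 active = inhibition above about 50% at the single test dose, limit read from the data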;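 note: plate controls were DMSO with enzyme for no effect and no enzyme buffer wells for full effect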
# Apaf-1 inh – human Apaf-1 inhibition. inhibition, % at 20 µM. reconstituted apoptosome caspase-3 activity, DEVD-Rh110 fluorescence. AID 489030. O14727. 330,000 tested, 0.71% active; active = inhibition of at least 40% at 20 µM;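 note: plate controls were DMSO wells for no effect and DEVD-CHO caspase inhibitor wells for full effect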
#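 System: reconstituted apoptosome with Apaf-1, cytochrome c, caspase-9, procaspase-3, dATP; Signal: Rh110 fluorescence intensity; Schedule: 30 min compound preincubation, 50 min activation, room temperature; Reagent: cytochrome c trigger plus (Z-DEVD)2-Rh110 caspase-3 substrate.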
# UBC13 inh – inhibitors of human UBC13 polyubiquitin chain formation; inhibition, % at 20 µM; TR-FRET; 330,000 tested, 0.47% active; AID 485273; in the data active = inhibition above about 45%, passing the limit was not always enough
# Target sequence (P61088 whole entry, looked up): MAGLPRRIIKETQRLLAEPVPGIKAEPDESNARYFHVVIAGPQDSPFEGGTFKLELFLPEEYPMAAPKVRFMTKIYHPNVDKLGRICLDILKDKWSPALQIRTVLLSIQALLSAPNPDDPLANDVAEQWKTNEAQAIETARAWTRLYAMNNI
# SENP8 block-1 – inhibitors of human SENP8 protease; Q96LD8; recombinant SENP8, Nedd8 substrate fluorescence; inhibition, % at 20 µM; 360,000 tested, 0.64% active; AID 602440; in the data active = inhibition mostly above about 40%, no sharp cut-off; inactive = mostly below about 27%
# Target sequence (Q96LD8 whole entry, looked up): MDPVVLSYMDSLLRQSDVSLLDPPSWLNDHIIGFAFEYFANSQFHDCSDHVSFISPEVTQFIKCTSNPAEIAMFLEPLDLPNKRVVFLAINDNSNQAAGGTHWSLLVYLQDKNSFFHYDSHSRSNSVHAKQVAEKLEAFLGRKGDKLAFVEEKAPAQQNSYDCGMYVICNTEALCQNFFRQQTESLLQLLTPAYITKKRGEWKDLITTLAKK
# SENP6 inh – inhibitors of human SENP6 protease; Recombinant SENP6 catalytic domain, aminoluciferin luminescence; inhibition, % at 10 µM; 330,000 tested, 1.8% active; AID 2599;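 active = inhibition above about 50% at the single tested dose, limit read from the data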;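 note: plate controls were DMSO wells with enzyme for no effect and DMSO wells lacking enzyme for full effect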
# SENP8 block-2 – inhibitors of human SENP8 protease; Q96LD8; purified SENP8, Z-RLRGG-aminoluciferin cleavage, luminescence; inhibition, % at 10 µM; 330,000 tested, 1.2% active; AID 2540; in the data active = inhibition above about 50%
# SENP8 conf – human SENP8 inhibition, confirmed; shares compounds with SENP7 inh; Recombinant SENP8, Z-RLRGG-aminoluciferin luminescence, 60 min; inhibition, % at 12.5 µM; 6,200 tested, 40% active; AID 488912;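 active = mean inhibition across replicates above about 50%, limit read from the data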
# SENP6 conf – confirmation of human SENP6 protease inhibitors; shares compounds with SENP7 inh; recombinant SENP6, Z-RLRGG-aminoluciferin luminescence; inhibition, % at 12.5 µM; 6,200 tested, 58% active
# SENP7 confirm – confirmation of human SENP7 protease inhibitors | shares compounds with SENP7 inh | recombinant SENP7, Z-RLRGG-aminoluciferin luminescence, 40 min | inhibition, % at 12.5 µM | 6,200 tested, 69% active | AID 488917
# Casp3 SENP sel – inhibits human caspase-3 in SENP selectivity test | shares compounds with SENP7 inh | purified caspase-3, Z-DEVD-aminoluciferin luminescence, 60 min | inhibition, % at 12.5 µM | 6,200 tested, 60% active;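 active = mean inhibition above about 50%, limit read from the data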;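 note: plate controls were enzyme with DMSO for no effect and wells without caspase-3 for full effect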
# Target sequence (P42574 28-227 limits assumed): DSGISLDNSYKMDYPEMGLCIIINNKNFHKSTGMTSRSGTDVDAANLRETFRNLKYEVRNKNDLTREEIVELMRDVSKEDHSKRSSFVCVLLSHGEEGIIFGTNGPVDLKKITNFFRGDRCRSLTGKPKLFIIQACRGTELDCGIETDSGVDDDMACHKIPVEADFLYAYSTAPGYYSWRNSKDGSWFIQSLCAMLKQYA
# Luc interf – counter-screen for SENP inhibitors: luminescence interference; shares compounds with SENP7 inh; AID 488919; Pre-incubated SENP8/Z-RLRGG-aminoluciferin, luciferase luminescence interference; inhibition, % at 12.5 µM; 6,200 tested, 39% active;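 active = mean inhibition above about 50% when retested at one dose, limit read from the data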;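 note: plate controls were DMSO wells with completed reaction for no effect and substrate without enzyme for full effect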
# Active calls of the source: *; i = inactive; / = not tested or not shown. Shown are actives, neighbours in structure and some others; about 3.1% of the full set was active somewhere.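 Rule for the calls, unless noted: active = mean inhibition above about 50% in the one-dose retest (limit read from the data); inactive = the rest.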
SMILES,SENP7 inh,Apaf-1 inh,UBC13 inh,SENP8 block-1,SENP6 inh,SENP8 block-2,SENP8 conf,SENP6 conf,SENP7 confirm,Casp3 SENP sel,Luc interf
O=c1c2cc(Br)ccc2nc(-c2ccccc2)n1O,-3,4,2,-3,62*,48,65*,61*,84*,61*,72*
CC1CCN(C(=O)c2ccc(-c3ccccc3Cl)o2)CC1,42,22,-4,6,72*,49,66*,66*,82*,51*,65*
Cc1ccc2nc(-c3ccc(NC(=O)C4CCCO4)cc3)[nH]c2c1 (stereo not drawn),40,4,0,-268,53*,8,45,41,68*,58*,45
Oc1c(Br)cc(/C=N/Nc2nncc3ccccc23)cc1Br,17,10,6,/,72*,69*,8,11,-1,7,0
O=C(NC1CCCCC1c1ccccc1)c1ccccc1 (stereo not drawn),/,/,/,13,/,/,/,/,/,/,/
CCCCN(c1ccccc1)S(=O)(=O)c1cccc(C(=O)Nc2c(C)n(C)n(-c3ccccc3)c2=O)c1,/,/,/,2,/,/,/,/,/,/,/
CCc1nc2c(OCc3ccc(F)c(F)c3)cccn2c1N(C)C(=O)c1cccs1,/,/,/,7,/,/,/,/,/,/,/
Cc1cc(C(=O)COC(=O)c2ccc(O)cc2)c(C)n1Cc1ccco1,-5,7,6,0,33,-5,/,/,/,/,/
Cc1ccc(-c2csc(N3CCN(c4cc5c(cc4Cl)nc(C(C)N)n5CCCO)CC3)n2)cc1 (stereo not drawn),-3,0,7,-4,-10,-5,/,/,/,/,/
O=C(N/N=C/C(Br)=C\c1ccccc1)c1cccs1,30,14,3,9,63*,52*,18,49,77*,30,7
C[C@@H]1CN([C@H](C)CO)C(=O)c2cc(C#Cc3ccccc3F)cnc2O[C@@H]1CN(C)S(=O)(=O)c1ccccc1F,/,/,/,2,/,/,/,/,/,/,/
Cc1ccc2nc(-c3cccc(NC(=O)c4ccco4)c3)[nH]c2c1,95*,12,0,-33,92*,87*,2,93*,101*,89*,92*
COc1ccc(C=NNC(=O)c2cc(C)oc2C)cc1O,86*,2,-20,-1,79*,80*,88*,85*,96*,94*,83*
Cc1c(NC(=O)c2ccccc2N)cccc1C(=O)O,71*,6,-9,-100,56*,46,74*,68*,89*,25,39
N=c1oc2cc(O)ccc2cc1C(=O)Nc1ccc(Br)cc1,25,-14,4,-296,86*,77*,10,30,15,12,9
O=C(NCC1CC1)c1ccc(-n2ccnc2)c2ccoc12,/,/,/,24,/,/,/,/,/,/,/
O=c1cc(-c2ccccc2)[nH][nH]1,0,2,-7,-22,-29,2,/,/,/,/,/
Cc1c(CCOC(=O)c2cc([N+](=O)[O-])cc([N+](=O)[O-])c2)sc[n+]1CC(=O)c1ccc(Br)cc1,7,29,14,22,36,7,/,/,/,/,/
Cc1ccc(C(=O)Nc2cccc(C(=O)O)c2)cc1,99*,7,-8,/,92*,95*,99*,100*,103*,96*,98*
CCOC(=O)[C@]12CCCC=C1N(Cc1ccccc1)C(=O)[C@H](CC(=O)NCc1ccc(C)o1)C2,/,/,/,18,/,/,/,/,/,/,/
CCN(CC)CCCN=Cc1c(O)n(Cc2ccccc2)c(=O)c2ccccc12,0,4,8,-59,8,-2,/,/,/,/,/
CCCCOc1ncnc2c1[nH]c1ccc(OC)cc12,77*,-20,14,/,34,16,27,29,48,46,5
Cc1ccc(-c2nc3n(n2)Cc2ccccc2-3)cc1,99*,-197,6,14,97*,96*,80*,91*,103*,98*,68*
N/C(=N\OC(=O)c1ccccc1)c1ccncc1,36,2,2,1,47,21,/,/,/,/,/
COc1ccc(-c2cn3cc(C)ccc3n2)cc1F,78*,3,11,-408,77*,69*,11,74*,90*,80*,32
SMILES,SENP7 inh,Apaf-1 inh,UBC13 inh,SENP8 block-1,SENP6 inh,SENP8 block-2,SENP8 conf,SENP6 conf,SENP7 confirm,Casp3 SENP sel,Luc interf
COc1cc(-c2coc3c(C(=O)NCc4ccccc4)cccc23)ccc1O,/,/,/,10,/,/,/,/,/,/,/
CCc1nc2c(OCC(=O)C(C)(C)C)cccn2c1N(C)C(=O)Nc1ccccc1OC,/,/,/,8,/,/,/,/,/,/,/
N/C(=N\OC(=O)c1ccc(Cl)cc1)c1nonc1N,100*,-18,8,0,97*,94*,98*,100*,103*,98*,95*
O=C(Nc1cccc(Cl)c1)N1CCc2ccccc2C1,49,9,9,8,51*,35,47,42,78*,43,31
O=C(Nc1nc2cc3c(cc2s1)OCCO3)c1ccco1,100*,8,2,-465,97*,96*,97*,98*,102*,97*,96*
N#C/C(=C\c1ccc(O)cc1)c1nc2ccccc2o1,63*,-12,-137,-83,84*,74*,81*,80*,93*,62*,74*
Nc1nc(-c2ccc3c(c2)CCCC3)cs1,56*,16,2,17,79*,53*,65*,75*,91*,51*,70*
Oc1c(Br)cc(/C=N/Nc2ccc(Cl)nn2)cc1Br,-2,17,-14,0,-4,-13,/,/,/,/,/
COc1ccc(-c2nc3ccc(Cl)cn3c2Cc2cccc(F)c2)cc1OC,/,/,/,-368,/,/,/,/,/,/,/
OC(c1ccc(Cl)c(F)c1)c1ncc(-c2ccc(F)cc2)[nH]1 (stereo not drawn),/,/,/,9,/,/,/,/,/,/,/
CCNC(=O)O/N=C(\C)c1sc(-c2ccc(Cl)cc2)nc1C,91*,20,-6,-3,92*,89*,79*,79*,95*,82*,66*
Oc1ccc(C[C@H]2CNC(=S)N2C[C@H]2CCCN2C[C@H](Cc2ccccc2)N2C[C@H](Cc3ccc(O)cc3)N(CCc3ccccc3)C2=S)cc1,/,/,/,9,/,/,/,/,/,/,/
